Values after ≈ are worked out from the molar mass of the structure shown.

In series [1] the target is T1, Growth hormone secretagogue receptor type 1 (Homo sapiens, UniProt Q92847). Briefly: Displacement of [125I-His9]-ghrelin from human GRLN receptor by radioligand binding assay. A digest of the protocol: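 Competitive binding on isolated membranes expressing GRLN, with 125I-His-9 octanoylated ghrelin as radioligand.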
The nature of series [2]: Aqueous solubility of the compound. The format is physicochemical.
Series [3] is described as follows: Clearance in Sprague-Dawley rat at 2 m/kg, iv. The format is ADME, organism-based. Particulars: in vivo.
A short description of series [4]: Elimination half life in Sprague-Dawley rat at 2 m/kg, iv. The format is ADME, organism-based. The conditions noted are these: in vivo, read-out: beta t1/2.
Series [5] is described as follows: Volume of distribution at steady state in Sprague-Dawley rat at 2 m/kg, iv. The format is ADME, organism-based. The conditions noted are these: in vivo, read-out: Vdss.
The target in series [6] is T1, Growth hormone secretagogue receptor type 1. Put plainly: Agonist activity at human GRLN receptor expressed in HEK293 cells assessed as calcium binding by Ca2+ bioluminescence aequorin assay. The class given is functional, cell-based. A digest of the protocol: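 HEK-293 cells expressing human GRLN. Ca2+ bioluminescence read out by aequorin. Duplicate samples, maximum tolerated interassay variability ±10%. Full agonism defined as maximal response >70% of that of octanoylated human ghrelin.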

The next series has as its system Rattus norvegicus. Put plainly: Induction of gastric emptying in overnight-fasted iv dosed Wistar rat measured after 15 mins by […] analysis. The format is functional, organism-based, Stomach. An outline of the steps: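 Overnight-fasted male Wistar rats (200 ± 20 g), N = 5 per point. Compound given IV in 9% 2-hydroxypropyl-β-cyclodextrin together with an oral 2% methylcellulose meal containing 0.05% phenol red (2 mL). Sacrifice 15 min later; phenol red left in stomach read at 560 nm. […] Metoclopramide positive control at 10 mg/kg IV.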

Series [7] is described as follows: Cmax in Sprague-Dawley rat at 8 mg/kg, po. The class given is ADME, organism-based. Set-up: dose 8 mg/kg, route oral. Particulars: in vivo. An outline of the steps:
(§1)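 Male Sprague−Dawley rats (250 ± 20 g), 3 per compound in a single experiment, gavage 8 mg/kg in physiological saline. Blood taken at 12 time points over 6 h into K3EDTA tubes. Plasma stored at −20 °C, assayed by LC-MS/MS, noncompartmental analysis.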

The nature of series [8]: AUC (0 to infinity) in Sprague-Dawley rat at 8 mg/kg, po. The format is ADME, organism-based. On the set-up: time infinity, dose 8 mg/kg, route oral. Particulars: plasma. A digest of the protocol:
as §1

Series [9] can be described thus: Oral bioavailability in Sprague-Dawley rat at 8 mg/kg. The conditions noted are these: in vivo.
A short description of series [10]: Dissociation constant, pKa of the compound. The format is physicochemical.

T1 sequence (Q92847 whole entry): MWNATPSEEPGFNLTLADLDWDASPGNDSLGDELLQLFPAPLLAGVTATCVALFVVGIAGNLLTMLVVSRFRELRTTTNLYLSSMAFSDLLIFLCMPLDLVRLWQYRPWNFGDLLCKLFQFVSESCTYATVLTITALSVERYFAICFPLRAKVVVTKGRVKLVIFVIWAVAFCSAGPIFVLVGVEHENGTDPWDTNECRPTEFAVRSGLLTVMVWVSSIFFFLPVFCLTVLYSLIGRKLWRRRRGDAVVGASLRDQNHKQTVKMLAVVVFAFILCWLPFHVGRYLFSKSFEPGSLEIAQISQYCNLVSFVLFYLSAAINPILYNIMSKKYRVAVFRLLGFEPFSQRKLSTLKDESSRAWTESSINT

As to `C[C@@H]1C(=O)N[C@H](Cc2ccc(F)cc2)C(=O)NCCCc2cc(F)ccc2OCCN[C@@H](C2CC2)C(=O)N1C`, the Ki in series [1] was found to be 58 nM.
Turning to `CC[C@H](C)[C@@H]1NCCCc2ccccc2CCCNC(=O)[C@@H](Cc2ccccc2)NC(=O)[C@@H](C)N(C)C1=O`, in series [1], the Ki was 81 nM.
`CCC[C@@H]1NC[C@@H](C)Oc2ccccc2CCCNC(=O)[C@@H](Cc2ccc(F)cc2)NC(=O)[C@@H](C)N(C)C1=O` gave a solubility in [2] of 100 µg/mL (≈ 185 µM). The same compound showed a clearance in series [3] of 41 mL/min/kg. For the same compound, in series [4], the half-life is 29 min. This compound also displayed a Ki in series [1] of 34 nM. For the same compound, the Vd in series [5] was determined as 1.7 L/kg.
Turning to `C[C@@H]1CN[C@@H](C2CC2)C(=O)N(C)[C@H](C)C(=O)N[C@H](Cc2ccccc2)C(=O)NCCCc2ccccc2O1`, in [3], the clearance was 25 mL/min/kg. The half-life in series [4] came to 32 min. In addition, affinity in series [1] was put at a Ki of 34 nM. Also, the Vd in [5] stood at 1.3 L/kg.
Take `CCC[C@H](NCCOc1ccccc1/C=C/CNC(C)=O)C(=O)N(C)CC(=O)N[C@H](Cc1ccccc1)C(N)=O`: in [1], the inhibition constant Ki is greater than 10000 nM.
In the case of `CC1COc2ccccc2CCCNC(=O)[C@@H](Cc2ccc(F)cc2)NC(=O)[C@@H](C)N(C)C(=O)[C@H](C2CC2)N1` (mixture of isomers), the EC50 in series [6] amounted to 760 nM. This compound displayed a Ki in series [1] of 9 nM.
Turning to `CC[C@H](C)[C@@H]1NCCOc2ccccc2CCCNC(=O)[C@@H](CCc2ccccc2)NC(=O)[C@@H](C)N(C)C1=O`, in series [1], the Ki stood at 43 nM.
On to `C[C@@H]1C(=O)N[C@H](Cc2ccc(F)cc2)C(=O)NCCCc2cccc3c2O[C@H](CC3)CN[C@@H](C2CC2)C(=O)N1C`, for which the EC50 in series [6] worked out at 85 nM. Further, in series [3], the clearance was determined as 13 mL/min/kg. Besides, the half-life in [4] amounted to 59 min. This compound came in with a Ki in series [1] of 0.9 nM. Further, the Vd in series [5] came to 1.1 L/kg.
Take `Cc1ccc(C[C@H]2NC(=O)[C@@H](C)N(C)C(=O)[C@H](C3CC3)NCCOc3ccccc3CCCNC2=O)cc1`: in series [6], the EC50 amounted to 8.2 nM. Further, in series [1], the Ki worked out at 5 nM.
In series [1], `CCC[C@@H]1NCCOc2ccccc2CCCNC(=O)[C@@H](Cc2ccccc2)NC(=O)[C@@H](C)NC1=O` had a Ki of 500 nM.
Same read-out and setting: in the case of `CC(C)C[C@@H]1NCCOc2ccccc2CCCNC(=O)[C@@H](Cc2ccccc2)NC(=O)[C@@H](C)N(C)C1=O` it was 25 nM.
Turning to `CC[C@H]1NC(=O)[C@H]([C@@H](C)CC)NC[C@@H](C)Oc2ccccc2CCCNC(=O)[C@@H](Cc2ccccc2)NC1=O`, the Ki in [1] is 35 nM.
Take `C[C@@H]1C(=O)N[C@H](Cc2ccc(F)cc2)C(=O)NCCCc2ccccc2O[C@@H](C)CN[C@@H](C2CC2)C(=O)N1C`: the EC50 in [6] worked out at 26 nM. The compound further had a Ki in series [1] of 56 nM.
On to `C[C@@H]1CN[C@@H](C2CC2)C(=O)N(C)[C@H](C)C(=O)N[C@H](Cc2ccc(Cl)cc2)C(=O)NCCCc2ccccc2O1`, for which the EC50 turned out to be 0.84 mg/kg in the series with Rattus norvegicus and 18 nM in series [6]. In [7], this compound gave a Cmax of 670 nM. In series [3], this compound registered a clearance of 24 mL/min/kg. Moreover, the half-life in [4] came to 41 min. Besides, in series [1], the affinity, expressed as Ki, was 15 nM. Further, the Vd in [5] turned out to be 1.4 L/kg. In series [8], this compound showed an AUC(0-inf) of 1.23 µM·h. In series [9], this compound gave a bioavailability of 22%.
`CC[C@H](C)[C@@H]1NCCCc2ccccc2CCCCNC(=O)[C@@H](Cc2ccccc2)NC(=O)[C@@H](C)N(C)C1=O`: the EC50 in series [6] is 360 nM. The same compound had a Ki in series [1] of 78 nM.
For the compound `C[C@@H]1CN[C@@H](C2CC2)C(=O)N(C)[C@H](C)C(=O)N[C@H](Cc2ccc(F)cc2)C(=O)NCCCc2ccc(F)cc2O1`, the EC50 with Rattus norvegicus was determined as 1.38 mg/kg. This compound also displayed a Cmax in [7] of 750 nM. Further, the clearance in series [3] came to 9 mL/min/kg. Further, the half-life in [4] was 66 min. Also, the Ki in series [1] is 61 nM. In addition, the Vd in series [5] stood at 0.9 L/kg. In addition, in series [8], the AUC(0-inf) is 2.08 µM·h. In series [9], the bioavailability turned out to be 15%.
In the case of `CC[C@H](C)[C@@H]1NCCCc2ccccc2CCNC(=O)[C@@H](Cc2ccccc2)NC(=O)[C@@H](C)N(C)C1=O`, the affinity in [1], expressed as Ki, was 400 nM.
`CC[C@H](C)[C@@H]1NC[C@@H](C)Oc2ccccc2CCCNC(=O)[C@@H](Cc2ccc(F)cc2)NC(=O)[C@@H](C)N(C)C1=O` had a solubility in series [2] of 100 µg/mL (≈ 180 µM). The compound also displayed a clearance in series [3] of 40 mL/min/kg. The half-life in series [4] was found to be 44 min. The Ki in series [1] turned out to be 32 nM. Further, the Vd in [5] turned out to be 2.5 L/kg.
On to `CCC[C@@H]1NCCOc2ccccc2CCCNC(=O)[C@@H](Cc2ccccc2)NC(=O)[C@@H](C)N(C)C1=O`, for which the EC50 in series [6] turned out to be 40 nM. Further, the affinity in series [1] corresponds to a Ki of 16 nM. This compound also had a pKa in series [10] of 6.45.
`CCC[C@@H]1NCCOc2ccccc2CCCNC(=O)[C@@H](Cc2ccccc2)NC(=O)[C@H](C)N(C)C1=O`: in [1], affinity was put at a Ki of 580 nM.
Turning to `CC[C@H](C)[C@@H]1NCCCC/C=C/CCNC(=O)[C@@H](Cc2ccccc2)NC(=O)[C@@H](C)N(C)C1=O` (mixture of isomers), the EC50 in series [6] stood at 310 nM. The compound further displayed a Ki in series [1] of 160 nM.
In turn, `C[C@@H]1C(=O)N[C@H](Cc2ccc(F)cc2)C(=O)NCCCc2ccccc2OCCN[C@@H](C2CC2)C(=O)N1C` showed a clearance in series [3] of 72 mL/min/kg. In addition, the half-life in [4] is 14 min. For the same compound, in series [1], the Ki came to 7.3 nM. The Vd in [5] was determined as 1.4 L/kg.
For `C[C@@H]1C(=O)N[C@H](Cc2ccccc2)C(=O)NCCCc2ccccc2OCCN[C@@H](C2CC2)C(=O)N1C`, the EC50 in [6] is 23 nM. Further, the Ki in series [1] amounted to 4.4 nM. For the same compound, the pKa in series [10] was 6.72.
In the case of `C[C@@H]1C(=O)N[C@H](Cc2ccc(C(F)(F)F)cc2)C(=O)NCCCc2ccccc2OCCN[C@@H](C2CC2)C(=O)N1C`, in series [6], the EC50 came out at 11 nM. For the same compound, the affinity in [1], expressed as Ki, was 7 nM.
In the case of `CCC[C@@H]1NCCOc2ccccc2CCCNC(=O)[C@@H](Cc2ccccc2)NC(=O)CN(C)C1=O`, affinity in [1] was put at a Ki of 68 nM.
In the case of `C[C@@H]1C(=O)N[C@H](Cc2ccccc2F)C(=O)NCCCc2ccccc2OCCN[C@@H](C2CC2)C(=O)N1C`, the Ki in [1] stood at 6.2 nM.
On to `CN1CC(=O)N[C@H](Cc2ccccc2)C(=O)NCCCc2ccccc2OCCN[C@@H](Cc2ccccc2)C1=O`, for which the Ki in series [1] came out at 670 nM.
`CCC[C@@H]1NCCOc2ccccc2CCCNC(=O)[C@H](Cc2ccccc2)NC(=O)CN(C)C1=O` displayed a Ki in series [1] of 380 nM.
`CC[C@H](C)[C@@H]1NCCCCCCCCNC(=O)[C@@H](Cc2ccccc2)NC(=O)[C@@H](C)N(C)C1=O` yielded a Ki in series [1] of 1500 nM.
For the compound `CC(C)[C@@H]1NC[C@@H](C)Oc2ccccc2CCCNC(=O)[C@@H](Cc2ccc(F)cc2)NC(=O)[C@@H](C)N(C)C1=O`, in series [3], the clearance is 40 mL/min/kg. For the same compound, the half-life in series [4] amounted to 34 min. Further, the Ki in series [1] was found to be 104 nM. The Vd in series [5] was determined as 2 L/kg.
In series [1], `C[C@@H]1C(=O)N[C@H](Cc2ccc(F)cc2)C(=O)NCCCc2cccc3c2O[C@@H](CC3)CN[C@@H](C2CC2)C(=O)N1C` returned a Ki of 19 nM.
For the compound `CC[C@H](C)[C@@H]1NCCOc2ccccc2CCNC(=O)[C@@H](Cc2ccccc2)NC(=O)[C@@H](C)N(C)C1=O`, in [6], the EC50 stood at 530 nM. Besides, the affinity in [1], expressed as Ki, was 210 nM.
The compound `CC[C@H](C)[C@@H]1NC[C@@H](C)Oc2ccccc2CCCNC(=O)[C@@H](Cc2ccccc2)NC(=O)[C@@H](C(C)C)NC1=O` registered a Ki in [1] of 380 nM.
On to `CN1CC(=O)N[C@H](Cc2ccccc2)C(=O)NCCCc2ccccc2OCCN[C@@H](CCCCN)C1=O`, for which, in series [1], the Ki amounted to 1100 nM.
The compound `C[C@@H]1CN[C@@H](C2CCCCC2)C(=O)N(C)[C@H](C)C(=O)N[C@H](Cc2ccc(F)cc2)C(=O)NCCCc2ccccc2O1` gave a solubility in [2] of no more than 10 µg/mL. The EC50 in [6] was determined as 49 nM. In series [3], this compound displayed a clearance of 43 mL/min/kg. The half-life in [4] was determined as 74 min. The Ki in series [1] is 0.38 nM. Besides, the Vd in series [5] was determined as 4.7 L/kg.
For `CCCC[C@H]1NC(=O)CN(C)C(=O)[C@H](CCC)NCCOc2ccccc2CCCNC1=O`, the Ki in series [1] stood at 400 nM.
The same measure, in the same setting: the figure for `C[C@@H]1C(=O)N[C@H](Cc2cccc(F)c2)C(=O)NCCCc2ccccc2OCCN[C@@H](C2CC2)C(=O)N1C` is 21 nM; for `CC[C@H](C)[C@@H]1NCCOc2ccccc2CCCNC(=O)[C@@H](Cc2ccccc2)NC(=O)[C@@H](C)N(C)C1=O` it is 6.4 nM.
Take `CCC[C@@H]1NCCOc2ccccc2CCCNC(=O)[C@@H](Cc2ccc(O)cc2)NC(=O)CN(C)C1=O`: in [6], the EC50 turned out to be 39 nM. In series [1], this compound yielded a Ki of 120 nM.
Compound `CCC[C@H]1NCCOc2ccccc2CCCNC(=O)[C@@H](Cc2ccccc2)NC(=O)CN(C)C1=O` registered a Ki in series [1] of 1200 nM.

The values are drawn from ChEMBL document CHEMBL1921692 (J Med Chem, 2011).
